The term IC50 denotes the midpoint of a concentration-inhibition curve. As a reminder, the Ki is the equilibrium dissociation constant of an inhibitor or competing ligand from its target.

Structures are written as SMILES.

25 molecules from ChEMBL document CHEMBL1127495, “A recombinant human stromelysin catalytic domain identifying tryptophan derivatives as human stromelysin inhibitors” (J Med Chem, 1994) can be followed below.

The target of experiment [1] is T1, Stromelysin-1 (Homo sapiens, UniProt P08254). Kind of experiment: (§1) Inhibition of recombinant stromelysin catalytic domain (SCD). The procedure, abridged:
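E. coli-expressed human stromelysin catalytic domain (Phe-100 to Pro-273), expressed without propeptide so needing no activation, at 100 nM (10 nM for the hydroxamate peptide). A405 read over 3 min at room temperature.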

Experiment [2] concerns the target T1, Stromelysin-1. Kind of experiment: In vitro inhibition of recombinant stromelysin catalytic domain.
The target of experiment [3] is T1, Stromelysin-1. The experiment can be described thus: Inhibition of full length stromelysin isolated from cultured human cells (FLS).
Experiment [4] deals with T1, Stromelysin-1. Kind of experiment: Inhibition of full length stromelysin isolated from cultured human cells (FLS).
The target of experiment [5] is T1, Stromelysin-1. The description is as §1. This is another data set of the same source.

T1 sequence (P08254 whole entry, the tested form may be a part): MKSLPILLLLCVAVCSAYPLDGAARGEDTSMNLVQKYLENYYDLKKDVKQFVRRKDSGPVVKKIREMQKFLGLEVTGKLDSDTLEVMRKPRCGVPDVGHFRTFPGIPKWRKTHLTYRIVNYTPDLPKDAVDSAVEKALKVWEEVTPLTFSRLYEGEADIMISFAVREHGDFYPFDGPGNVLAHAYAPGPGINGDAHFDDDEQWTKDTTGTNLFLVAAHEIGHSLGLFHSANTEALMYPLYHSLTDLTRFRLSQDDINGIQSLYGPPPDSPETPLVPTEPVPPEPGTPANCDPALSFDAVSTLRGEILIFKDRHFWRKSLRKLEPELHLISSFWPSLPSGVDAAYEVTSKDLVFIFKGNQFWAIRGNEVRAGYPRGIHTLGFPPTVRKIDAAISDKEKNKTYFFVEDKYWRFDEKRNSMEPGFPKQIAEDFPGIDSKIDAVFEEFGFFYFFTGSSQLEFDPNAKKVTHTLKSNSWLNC

Take `O=C(N[C@@H](Cc1c[nH]c2ccccc12)C(=O)O)c1ccccc1`: the concentration for half-maximal inhibition (IC50) on Stromelysin-1 [1] was less than 500 µM.
Still for that read-out and setting: the result for `CC(=O)N[C@H](Cc1c[nH]c2ccccc12)C(=O)O` reads less than 500 µM.
On to `CC(=O)N[C@H](Cc1ccc(O)cc1)C(=O)O`, for which the half-maximal inhibitory concentration (IC50) on Stromelysin-1 [2] is more than 500 µM.
`O=C(N[C@@H](Cc1ccc(O)cc1)C(=O)O)OCc1ccccc1`: the figures for the IC50 on Stromelysin-1 [3] and on Stromelysin-1 [2] were 22 µM and 24 µM, respectively. Besides, the results for the inhibition constant Ki at Stromelysin-1 [4] and at Stromelysin-1 [5] were 18 µM and 20 µM, respectively.
For the molecule `O=C(N[C@@H](Cc1c[nH]c2ccccc12)C(=O)O)OCC1c2ccccc2-c2ccccc21`, the half-maximal inhibitory concentration (IC50) on Stromelysin-1 [2] worked out at 500 µM.
The same measure, in the same setting: to `CC(C)(C)OC(=O)N[C@H](Cc1ccc(O)cc1)C(=O)O` belongs more than 500 µM.
Regarding `O=C(N[C@@H](Cc1c[nH]c2ccccc12)C(=O)ON1C(=O)CCC1=O)OCc1ccccc1`, the IC50 at Stromelysin-1 [2] came to 13 µM. Moreover, the Ki on Stromelysin-1 [5] is 11 µM.
As for `O=C(N[C@H](Cc1c[nH]c2ccccc12)C(=O)O)OCC1c2ccccc2-c2ccccc21`, the concentration for half-maximal inhibition (IC50) at Stromelysin-1 [1] is less than 500 µM.
As for `O=C(N[C@H](Cc1ccc(O)cc1)C(=O)O)OCc1ccccc1`, the IC50 at Stromelysin-1 [3] was found to be 450 µM; on Stromelysin-1 [2], 432 µM. The Ki at Stromelysin-1 [4] was found to be 377 µM; at Stromelysin-1 [5] it was 356 µM.
In the case of `O=C(/C=C/c1ccco1)N[C@@H](Cc1c[nH]c2ccccc12)C(=O)O`, on Stromelysin-1 [2], the IC50 was 145 µM. Besides, the inhibitory constant (Ki) at Stromelysin-1 [5] was found to be 120 µM.
Taken in the same sequence, the figures for `CC(C)(C)OC(=O)N[C@@H](Cc1cn(C=O)c2ccccc12)C(=O)O` were 34 µM and 28 µM.
As to `NC(=O)[C@H](Cc1c[nH]c2ccccc12)NC(=O)OCc1ccccc1`, on Stromelysin-1 [1], the IC50 is less than 500 µM.
With `O=C(N[C@H](Cc1ccccc1)C(=O)O)OCc1ccccc1`, the IC50 at Stromelysin-1 [3] and on Stromelysin-1 [2] was more than 500 µM each time.
For `Cc1cc(C)c(S(=O)(=O)n2cc(C[C@H](NC(=O)OC(C)(C)C)C(=O)O)c3ccccc32)c(C)c1`, the 50% inhibitory concentration (IC50) at Stromelysin-1 [2] is 63 µM. Further, on Stromelysin-1 [5], the Ki came to 52 µM.
For `NNC(=O)[C@H](Cc1ccc(O)cc1)NC(=O)OCc1ccccc1`, on Stromelysin-1 [2], the IC50 is more than 500 µM.
Regarding `CC(C)(C)OC(=O)N[C@@H](Cc1c[nH]c2ccccc12)C(=O)ON1C(=O)CCC1=O`, on Stromelysin-1 [2], the 50% inhibitory concentration (IC50) is 102 µM. Further, the Ki at Stromelysin-1 [5] was determined as 84 µM.
Consider `CC(C)(C)OC(=O)N[C@@H](Cc1ccc(O)cc1)C(=O)O`, for which the IC50 at Stromelysin-1 [1] was less than 500 µM.
Regarding `CC(C)(C)OC(=O)N[C@H](Cc1c[nH]c2ccccc12)C(=O)O`, the IC50 on Stromelysin-1 [1] was less than 500 µM.
As for `CC(C)(C)OC(=O)N[C@@H](Cc1c[nH]c2ccccc12)C(=O)O`, on Stromelysin-1 [2], the IC50 turned out to be 10 µM. Besides, the Ki at Stromelysin-1 [5] amounted to 8 µM.
On to `NC(=O)[C@H](Cc1ccc(O)cc1)NC(=O)OCc1ccccc1`, for which the concentration for half-maximal inhibition (IC50) on Stromelysin-1 [2] is more than 500 µM.
For the molecule `O=C(N[C@@H](Cc1ccccc1)C(=O)O)OCc1ccccc1`, the IC50 against Stromelysin-1 [3] was 99 µM; on Stromelysin-1 [2], 40 µM. Moreover, the Ki on Stromelysin-1 [4] was determined as 83 µM; on Stromelysin-1 [5], 33 µM.
For `CC(=O)N[C@@H](Cc1ccc(O)cc1)C(=O)O` [ACETYL TYROSINE], the IC50 on Stromelysin-1 [2] is more than 500 µM.
As to `CC(=O)N[C@@H](Cc1c[nH]c2ccccc12)C(=O)O` [ACETYLTRYPTOPHAN], the 50% inhibitory concentration (IC50) at Stromelysin-1 [1] is less than 500 µM.
As to `N[C@H](Cc1c[nH]c2ccccc12)C(=O)O` [D-TRYPTOPHAN], the IC50 at Stromelysin-1 [2] was more than 500 µM.
On the same count and under the same terms, to `N[C@@H](Cc1c[nH]c2ccccc12)C(=O)O` [TRYPTOPHAN] belongs more than 500 µM.
